Source: PubChem (The Scripps Research Institute Molecular Screening Center)
HTRA1 inhibitor – blocks human HTRA1 serine peptidase; hit rate 0.5% among 340,000; recombinant HTRA1, FP-rhodamine activity-based probe, fluorescence polarization; inhibition, % at 5.96 µM; Q92743; AID 504803; in the data active = inhibition above about 36%;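 also: 0% = enzyme with DMSO and 100% = wells lacking enzyme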
Target sequence (Q92743 whole entry, looked up): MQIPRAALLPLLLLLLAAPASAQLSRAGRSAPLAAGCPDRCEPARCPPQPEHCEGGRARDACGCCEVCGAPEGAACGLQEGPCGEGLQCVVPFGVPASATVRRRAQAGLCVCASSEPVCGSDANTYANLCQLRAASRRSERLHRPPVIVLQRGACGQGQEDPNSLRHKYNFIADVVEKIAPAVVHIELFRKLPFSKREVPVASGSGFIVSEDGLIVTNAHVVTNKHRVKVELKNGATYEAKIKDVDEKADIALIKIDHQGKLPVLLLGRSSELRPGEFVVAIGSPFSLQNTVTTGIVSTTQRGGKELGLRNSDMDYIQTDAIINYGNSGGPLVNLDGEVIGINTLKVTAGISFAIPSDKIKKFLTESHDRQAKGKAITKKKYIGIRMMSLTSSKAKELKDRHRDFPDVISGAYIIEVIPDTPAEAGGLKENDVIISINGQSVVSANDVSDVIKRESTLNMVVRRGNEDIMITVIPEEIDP
ABHD4 inh – ABHD4 (mouse) inhibition, primary FP screen. purified mABHD4, FP-Rh probe fluorescence polarization. hit rate 0.54% among 370,000. Q8VD66. inhibition, % at 8.92 µM;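 active = inhibition exceeding the mean over every tested compound plus 3 SD, cut at about 30% in these data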;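 also: 0% = plate median of compound wells and 100% = S159A mutant with DMSO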
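Test system: mABHD4 protein | Buffer or medium: HEPES pH 7.0 buffer, 150 mM NaCl, 0.01% Pluronic F-127 | Probe or stimulus: FP-Rh fluorescent activity-based probe, added after compound pre-incubation | Timing: Pre-incubation 45 min, probe exposure 60 min, at 25 °C | Technique: Fluorescence polarization, excitation 525 nm, emission 598 nm, BODIPY TMR filters | Repeats: Single well per compound (singlicate)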
PRMT1 inh – inhibitors of human PRMT1; Q99873; recombinant PRMT1, activity-based probe fluorescence polarization; hit rate 1.3% among 370,000; inhibition, % at 2.79 µM;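 active = inhibition above about 21% made by adding two undisclosed values, limit read from the data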
SIAE primary – inhibitors of human sialic acid acetylesterase SIAE. Q9HAT2. SIAE FP-Rh probe binding, fluorescence polarization. inhibition, % at 9.66 µM. hit rate 0.69% among 370,000. AID 1053197;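 active = inhibition above a cutoff: mean of compounds within the control limits plus 3 SD of those, cut at about 17% in these data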;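 also: 0% = plate median of compound wells and 100% = probe without SIAE protein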
rCAG binder – binds r(CAG) RNA repeats. inhibition, % at 3 µM. hit rate 1.3% among 370,000. r(CAG) RNA repeat, TO-PRO-1 dye displacement fluorescence;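 active = inhibition above the plate cutoff, the mean of all test compounds on that plate plus 3 SD, cut at about 35% in these data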;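 also: 0% = DMSO alone and 100% = 100 µM mitoxantrone as full dye displacement; higher means more dye released from RNA so lower well fluorescence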
PRMT1 confirm – PRMT1 (human) inhibition, FP confirmation; shares compounds with PRMT1 inh; recombinant His-PRMT1, activity-based probe fluorescence polarization; inhibition, % at 2.79 µM; hit rate 42% among 3,300;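 active = mean inhibition across replicates above the hit cutoff derived for the earlier primary screen, cut at about 22% in these data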
* hit, by the source's call; / = no result shown. In the library only some 3.3% were active in any assay of this set; here they are far more common.

SMILES	HTRA1 inhibitor	ABHD4 inh	PRMT1 inh	SIAE primary	rCAG binder	PRMT1 confirm
O=C(COc1ccccc1)Nc1ccc(S(=O)(=O)Nc2ccccn2)cc1	0	-9	32*	6	7	13
COC(=O)c1sc(-c2ccc(Cl)cc2)cc1NC(=O)CSCC(=O)O	-17	-6	-7	-3	27	/
CCOC(=O)C1=CN(CC)CCC1=O	3	3	4	-1	-1	/
CCCCNS(=O)(=O)CC1NCc2ccccc21 (stereo not drawn)	/	-4	-1	4	7	/
Oc1c(C=Nc2ccccc2)sc2ccccc12	-6	-11	59*	-9	-3	32*
Nc1nonc1-n1nnc(C(=O)N/N=C/c2ccco2)c1CSc1ccc(Cl)cc1	-21	-9	-8	-76	6	/
COC(=O)c1c(N2C(=O)CC(Sc3ccccc3C(=O)O)C2=O)sc(C)c1C (stereo not drawn)	-2	11	64*	-5	12	51*
Cc1nc(C)c(-c2csc(Nc3ccccn3)n2)s1	6	3	3	-1	-3	/
COc1ccc(S[C@]2(C(=O)N3CCN(c4ncccn4)CC3)CC(=O)N(C(=O)C3CC3)[C@@H]2c2ccc(OC)cc2)cc1	/	1	-3	-3	14	/
N#CC1=C(N)NC(=S)C(C(N)=O)C1c1ccccc1F (stereo not drawn)	3	1	64*	7	1	34*
Cc1ccc(-c2cc3nc(-c4ccco4)cc(N4CCN(Cc5ccoc5)CC4)n3n2)cc1	/	-20	27*	-13	/	9
O=C(O)c1ccccc1C(=O)Nc1nccs1	1	1	1	-3	-1	/
Cc1ccsc1/C=C1\Oc2cc(O)ccc2C1=O	3	-15	40*	0	-27	30*
Cc1c(C)c2c(OCC(=O)NCc3ccccn3)cc3c(c2oc1=O)CCC(C)(C)O3	-4	-5	-4	-6	-5	/
CC(=O)N1CCOc2ccc(S(=O)(=O)NC[C@H]3O[C@@H](n4cnc5c(N)ncnc54)[C@H](O)[C@@H]3O)cc21	3	12	1	-3	2	/
O=C1C=C(NNC(=O)c2cccnc2)CC(c2ccco2)C1 (stereo not drawn)	8	14	42*	8	-9	2
O=C(/C=C/c1ccc(Cl)cc1)N1CCN(c2ccc(Cl)cc2[N+](=O)[O-])CC1	-7	1	1	-1	1	/
N#CC(C#N)=C1C=CC=CN1/C(=C\c1ccccc1Cl)C(=O)c1ccccc1	-8	14	29*	5	4	32*
c1ccc(CSC2=NNC(c3ccccn3)S2)cc1 (stereo not drawn)	18	18	-12	7	5	/
COc1ccc(NS(=O)(=O)c2cc(NC(=O)c3cnc(C)cn3)ccc2N2CCCC2)cc1	-2	2	-1	2	10	/
NC(=O)c1cc(S(=O)(=O)N2CCOCC2)ccc1Sc1ccccc1N	6	6	1	4	5	/
Cc1ccc(C(=O)/C=C/c2ccc(-c3ccc(C)cc3)o2)cc1	-11	2	50*	-2	18	6
O=C(COc1cc2oc(=O)cc(-c3ccccc3)c2cc1Cl)NCC1CCC(C(=O)O)CC1 (stereo not drawn)	2	-36	4	-2	11	/
O=S(=O)(Nc1ccc(Cl)cc1)c1ccc(N2CCOCC2)c(NC(=S)NCCN2CCOCC2)c1	-3	0	49*	2	9	74*
CCC1COCCS(=O)(=O)N1Cc1ccc(F)cc1 (stereo not drawn)	-2	1	-3	5	-4	/
SMILES	HTRA1 inhibitor	ABHD4 inh	PRMT1 inh	SIAE primary	rCAG binder	PRMT1 confirm
C=CCN1CCc2cc(O)c(O)cc2C(c2ccccc2)C1 (stereo not drawn)	5	4	-2	8	2	/
CCCOc1ccccc1NC(=O)/C=C/C(N)=O	1	7	59*	-4	0	36*
COc1ccc(C(=O)Nc2ccccc2C(=O)NCCN2CCOCC2)cc1OC	7	5	25*	9	-6	-2
COC(=O)COc1ccc(S(=O)(=O)NCc2ccccn2)cc1	8	2	0	1	-3	/
CCOc1ccc(Nc2nnc(Cc3ccc(OC)cc3)c(=O)[nH]2)cc1	8	-1	-1	-7	8	/
O=C(CN1C(=O)CC(c2ccco2)Sc2ccccc21)Nc1ccccc1F (stereo not drawn)	-10	3	58*	7	24	19
CC(=O)c1cc(-c2cccc(C(C)C)c2)c(=O)n2c1CCC2	/	-1	-3	5	0	/
CN(C)Cc1csc(NC(=O)Nc2cccc(Cl)c2)n1	/	-1	-1	-2	22	/
O=C(COc1ccccc1F)OCC(=O)c1ccc([N+](=O)[O-])cc1	5	7	46*	6	9	34*
O=C1NC(=O)C(c2ccc(Cl)cc2Cl)N1 (stereo not drawn)	0	-1	-6	1	1	/
CCOc1cccc(C2C(C(=O)c3ccc(C)o3)=C(O)C(=O)N2c2nccs2)c1 (stereo not drawn)	-4	-1	65*	6	-3	38*
Cc1ccc(-n2c(SCC(=O)c3ccc(Br)cc3)nnc2-c2ccncc2)cc1	/	-4	-2	-4	3	/
O=C(CC(Sc1ccccc1)c1cccs1)c1ccco1 (stereo not drawn)	-12	2	80*	-5	-3	83*
O=C(C1COc2ccccc2O1)N1CCCC1 (stereo not drawn)	2	4	-4	3	1	/
CCOc1ccc(/C=N/O)cc1	2	-10	2	-2	4	/
CSCC(C)N1CCC(n2nccc2NC(=O)CCCc2ccccc2)CC1 (stereo not drawn)	9	-10	30*	-5	-25	24*
COc1ccc(Cn2cc(CN3CCc4onc(-c5ccc(Br)cc5)c4C3=O)nn2)cc1	/	-13	-3	-3	5	/
COc1ccc(S[C@]2(C(=O)N3CCN(C(C)=O)CC3)CC(=O)N(C(=O)C3CC3)[C@@H]2c2ccc(OC)cc2)cc1	/	3	53*	1	5	44*
O=C(OCCN1C(=O)c2cccc3c(N4CCOCC4)ccc(c23)C1=O)c1ccc(Cl)cc1	0	2	29*	9	-4	1
CC(=O)N1CCN(c2cc(-c3ccco3)nc3cc(-c4ccccc4)nn23)CC1	/	3	51*	-9	/	8
Cc1cc(C)c2c(=O)n(CC(=O)N3CCC(N4CCCCC4)CC3)sc2n1	-1	3	78*	-2	6	4
Cc1ccc2nc(-c3ccco3)c(Cc3ccsc3)n2c1	/	11	35*	3	11	27*
COc1ccc(N2C(=O)CC(Sc3nc4ccccc4s3)C2=O)cc1 (stereo not drawn)	-10	-8	35*	-8	13	4
CN1Cc2sc(NC(=S)NC(=O)c3ccccc3)c(C#N)c2CC1(C)C	/	14	71*	9	8	9
O=C1C(=Cc2cccc(O)c2O)SC(=S)N1CCCN1CCOCC1	23	23	82*	7	28	83*
COc1ccc(NC2=CC(=O)CC(c3ccccc3)C2)c(OC)c1 (stereo not drawn)	-6	18	-1	8	-1	/
